From ChEMBL document CHEMBL3297742, “Tetrahydronaphthyridine and dihydronaphthyridinone ethers as positive allosteric modulators of the metabotropic glutamate receptor 5 (mGlu₅)” (J Med Chem, 2014) come the findings set out here.

In data set [1] the target is Metabotropic glutamate receptor 5 (Rattus norvegicus) (UniProt P31424). In words: Positive allosteric modulator activity at rat mGlu5 receptor expressed in HEK293 cells assessed as potentiation of glutamate-induced calcium mobilization at 30 uM by fluorescence assay relative to glutamate. The class given is functional, cell-based. An outline of the steps:
(§1)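 HEK293 cells stably expressing rat mGlu5, 15000 cells/well, grown overnight, loaded with 1 µM Fluo-4AM for 50 min at 37 °C in HBSS/20 mM HEPES/2.5 mM probenecid pH 7.4. Compound added, then an EC20 of glutamate 140 s later and an EC80 90–120 s after that. Fluorescence over basal normalized to maximal glutamate response (100 µM glutamate); compound at up to 30 µM; ≥3 independent determinations.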
For orientation: Calcium flux is commonly read through the fluorescence of an indicator in the cells.

Data set [2] deals with T1, Metabotropic glutamate receptor 5 (Rattus norvegicus, UniProt P31424). In words: Positive allosteric modulator activity at rat mGlu5 receptor expressed in HEK293 cells assessed as potentiation of glutamate-induced calcium mobilization by fluorescence assay. The class given is functional, cell-based. An outline of the steps:
as §1

The subject of data set [3] is Plasma. The experiment in a line: Fraction unbound in human plasma. The class given is ADME, cell-free.
The subject of data set [4] is Plasma. The experiment in a line: (§2) Fraction unbound in rat plasma. The class given is ADME, cell-free.
Data set [5] in a line: as §2. The class given is ADME, cell-free.
Data set [6] deals with Metabotropic glutamate receptor 3 (Rattus norvegicus) (UniProt P31422). The experiment in a line: Negative allosteric modulator activity at rat mGlu3 receptor expressed in HEK293 cells assessed as negative cooperativity fold shift of glutamate concentration response curve for GIRK channel-mediated thallium flux at 10 uM treated 140s prior to glutamate challenge by fluorescence analysis. The class given is cell-based. Put shortly: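 HEK293-GIRK cells expressing rat mGlu2, 3, 4, 6, 7 or 8, 15000 cells/well. Vehicle or 10 µM compound added, then 140 s later a glutamate CRC (L-AP4 for mGlu7) in thallium buffer (12 mM thallium sulfate, 10 mM HEPES). Thallium flux through GIRK read by fluorescence.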

For data set [7], the target named is T1, Metabotropic glutamate receptor 5. In words: Partial antagonist activity at rat mGlu5 receptor expressed in HEK293 cells. The class given is cell-based.
Data set [8] concerns the target Metabotropic glutamate receptor 5 (Rattus norvegicus) (UniProt P31424). The experiment in a line: Partial antagonist activity at rat mGlu5 receptor expressed in HEK293 cells relative to glutamate. The class given is cell-based.

SMILES strings stand for the structures.

Sequence of Metabotropic glutamate receptor 5 (Rattus norvegicus) (P31424 21-1203 limits assumed): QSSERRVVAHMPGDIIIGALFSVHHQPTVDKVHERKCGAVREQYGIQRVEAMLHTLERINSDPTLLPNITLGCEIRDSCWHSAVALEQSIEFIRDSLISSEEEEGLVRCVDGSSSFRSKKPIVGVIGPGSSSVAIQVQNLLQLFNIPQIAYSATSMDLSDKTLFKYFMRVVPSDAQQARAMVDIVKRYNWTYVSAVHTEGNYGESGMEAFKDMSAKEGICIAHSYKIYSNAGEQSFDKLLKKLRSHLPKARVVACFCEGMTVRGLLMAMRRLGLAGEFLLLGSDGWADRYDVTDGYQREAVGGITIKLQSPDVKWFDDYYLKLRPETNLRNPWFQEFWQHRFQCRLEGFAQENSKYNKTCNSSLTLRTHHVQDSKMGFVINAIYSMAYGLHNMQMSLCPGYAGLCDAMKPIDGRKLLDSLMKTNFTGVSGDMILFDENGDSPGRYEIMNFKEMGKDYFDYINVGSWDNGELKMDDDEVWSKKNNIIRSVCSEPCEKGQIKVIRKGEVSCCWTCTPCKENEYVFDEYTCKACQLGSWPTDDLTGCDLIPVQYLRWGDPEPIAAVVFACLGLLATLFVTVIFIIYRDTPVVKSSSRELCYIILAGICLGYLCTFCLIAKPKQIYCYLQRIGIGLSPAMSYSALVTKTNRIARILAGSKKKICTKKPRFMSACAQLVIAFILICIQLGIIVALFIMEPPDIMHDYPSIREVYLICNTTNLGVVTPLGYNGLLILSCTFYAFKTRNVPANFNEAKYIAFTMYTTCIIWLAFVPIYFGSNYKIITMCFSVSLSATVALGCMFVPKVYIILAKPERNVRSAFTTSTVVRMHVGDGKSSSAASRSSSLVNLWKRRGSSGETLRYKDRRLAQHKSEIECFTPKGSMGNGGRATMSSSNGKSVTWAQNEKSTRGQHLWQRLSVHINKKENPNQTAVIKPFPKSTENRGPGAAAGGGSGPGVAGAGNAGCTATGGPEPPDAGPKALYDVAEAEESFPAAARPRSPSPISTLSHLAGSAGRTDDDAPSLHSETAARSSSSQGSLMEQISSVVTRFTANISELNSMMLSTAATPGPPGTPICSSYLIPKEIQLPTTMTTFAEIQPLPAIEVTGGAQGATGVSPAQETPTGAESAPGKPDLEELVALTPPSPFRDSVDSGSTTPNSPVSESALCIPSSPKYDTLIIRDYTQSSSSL
T1 sequence (P31424 whole entry): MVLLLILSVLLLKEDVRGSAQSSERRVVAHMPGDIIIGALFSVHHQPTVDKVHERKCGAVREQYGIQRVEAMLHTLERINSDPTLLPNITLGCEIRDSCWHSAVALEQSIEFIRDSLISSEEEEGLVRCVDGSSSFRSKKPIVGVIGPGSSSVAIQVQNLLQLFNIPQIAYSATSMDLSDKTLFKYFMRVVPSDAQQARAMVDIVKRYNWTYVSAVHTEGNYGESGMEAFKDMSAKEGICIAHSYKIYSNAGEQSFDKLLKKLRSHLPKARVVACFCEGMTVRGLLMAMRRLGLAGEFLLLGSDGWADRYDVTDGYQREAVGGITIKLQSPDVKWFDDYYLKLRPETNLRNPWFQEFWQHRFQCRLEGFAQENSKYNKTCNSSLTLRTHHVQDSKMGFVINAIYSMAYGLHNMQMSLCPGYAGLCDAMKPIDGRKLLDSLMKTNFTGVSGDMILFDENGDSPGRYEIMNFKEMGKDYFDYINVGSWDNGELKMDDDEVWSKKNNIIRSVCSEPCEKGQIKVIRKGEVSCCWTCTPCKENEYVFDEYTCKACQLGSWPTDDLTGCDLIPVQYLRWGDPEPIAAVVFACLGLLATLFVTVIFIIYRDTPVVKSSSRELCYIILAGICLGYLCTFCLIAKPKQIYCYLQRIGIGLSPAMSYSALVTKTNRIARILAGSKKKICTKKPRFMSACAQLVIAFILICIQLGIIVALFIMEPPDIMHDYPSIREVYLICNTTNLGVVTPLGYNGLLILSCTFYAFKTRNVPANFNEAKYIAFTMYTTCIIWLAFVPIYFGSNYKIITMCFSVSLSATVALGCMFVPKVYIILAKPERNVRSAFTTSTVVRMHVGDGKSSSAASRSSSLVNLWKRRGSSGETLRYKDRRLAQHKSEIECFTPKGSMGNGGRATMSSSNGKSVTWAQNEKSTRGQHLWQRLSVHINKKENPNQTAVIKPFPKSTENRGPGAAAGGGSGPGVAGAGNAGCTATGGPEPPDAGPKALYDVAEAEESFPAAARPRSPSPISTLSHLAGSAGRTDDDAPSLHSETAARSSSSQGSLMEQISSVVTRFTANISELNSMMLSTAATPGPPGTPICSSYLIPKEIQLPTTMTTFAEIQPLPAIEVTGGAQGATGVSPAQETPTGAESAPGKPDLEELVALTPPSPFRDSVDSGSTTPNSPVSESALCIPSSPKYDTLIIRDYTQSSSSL
Sequence of Metabotropic glutamate receptor 3 (Rattus norvegicus) (P31422 23-879 limits assumed): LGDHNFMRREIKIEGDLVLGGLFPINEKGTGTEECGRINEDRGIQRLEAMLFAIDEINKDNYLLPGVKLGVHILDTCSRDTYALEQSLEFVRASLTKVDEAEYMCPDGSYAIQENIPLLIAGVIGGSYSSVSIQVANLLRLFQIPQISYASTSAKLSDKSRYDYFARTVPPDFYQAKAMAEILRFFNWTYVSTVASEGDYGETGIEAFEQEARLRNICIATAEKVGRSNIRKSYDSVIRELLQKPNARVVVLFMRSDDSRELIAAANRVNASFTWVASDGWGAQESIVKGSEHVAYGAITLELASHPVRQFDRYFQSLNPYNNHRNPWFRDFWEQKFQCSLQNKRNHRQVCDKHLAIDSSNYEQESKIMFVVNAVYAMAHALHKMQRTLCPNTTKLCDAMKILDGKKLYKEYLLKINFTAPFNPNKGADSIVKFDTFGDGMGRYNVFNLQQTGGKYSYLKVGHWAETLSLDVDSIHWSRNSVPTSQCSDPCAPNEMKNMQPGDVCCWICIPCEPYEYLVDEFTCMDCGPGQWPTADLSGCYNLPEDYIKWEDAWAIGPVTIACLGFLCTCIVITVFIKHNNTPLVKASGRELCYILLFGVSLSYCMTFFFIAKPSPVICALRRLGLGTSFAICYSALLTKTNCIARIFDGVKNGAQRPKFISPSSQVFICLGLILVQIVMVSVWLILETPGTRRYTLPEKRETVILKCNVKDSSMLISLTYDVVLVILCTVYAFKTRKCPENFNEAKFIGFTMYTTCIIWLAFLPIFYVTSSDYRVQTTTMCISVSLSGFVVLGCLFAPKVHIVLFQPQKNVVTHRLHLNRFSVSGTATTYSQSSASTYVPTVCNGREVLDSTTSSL

In the case of `CN1CCc2cc(COc3ccccc3)ncc2C1=O`, the Activity in data set [1] is less than 10%. Take `CC(C)CN1CCc2nc(COc3cccc(F)c3)ccc2C1=O`: the EC50 in data set [2] (read-out: EC50) stood at 1.15 µM. In data set [1], the %max amounted to 38%. For the compound `CCCCOc1ccc2c(n1)CCNC2=O`, the Activity in data set [1] is less than 10%. Still for that read-out and setting: with `O=C(C1CC1)N1CCc2ncc(OCc3cccc(F)c3)cc2C1` the figure was less than 10%. Consider `O=C1c2ccc(OCc3cccc(F)c3)nc2CCN1c1ccc(F)cn1`, for which the EC50 in data set [2] (read-out: EC50) was 0.212 µM. For the same compound, in data set [1], the %max amounted to 50%. Also, the Fu in the data set with Plasma [3] worked out at 0.01; with Plasma [4] it was 0.025. Turning to `O=C1c2ccc(COc3ccccc3)nc2CCN1c1ccc(F)cc1`, the EC50 in data set [2] (read-out: EC50) turned out to be 0.198 µM. Besides, in data set [1], the %max came out at 68%. The compound also displayed a Fu with Plasma [3] of 0.021. Moreover, the fraction unbound (usually free concentration divided by total concentration) in data set [5] was 0.036. Consider `O=C1NCCc2nc(OCc3ccccc3)ccc21`, for which the EC50 in data set [2] (read-out: EC50) is 1.03 µM; in data set [2] (read-out: pEC50 (converted)), 1.05 µM. Also, the %max in data set [1] was 54%. On to `O=C1NCCc2nc(OCc3cccnc3)ccc21`, for which the Activity in data set [1] is less than 10%. Take `O=C1c2ccc(COc3cccc(F)c3)nc2CCN1CC1CC1`: the EC50 in data set [2] (read-out: EC50) was more than 10 µM. In addition, in data set [1], the %max came to 33%. Turning to `CC1(CN2CCc3nc(OCc4cccc(F)c4)ccc3C2=O)COC1`, the EC50 in data set [2] (read-out: EC50) came to 2.47 µM. Moreover, the %max in data set [1] was found to be 39%. With `CN1CCc2nc(COc3cccc(F)c3)ccc2C1=O`, the Activity in data set [1] was less than 10%. Regarding `CC(C)CN1CCc2nc(OCc3cccc(F)c3)ccc2C1=O`, the Activity in data set [1] is less than 10%.

As to `O=C1c2ccc(OCc3cccc(F)c3)nc2CCN1Cc1ccccc1`, in data set [2] (read-out: EC50), the EC50 was determined as 3.17 µM. The %max in data set [1] amounted to 36%. `O=C1NCCc2cc(COc3ccccc3)cnc21`: the Activity in data set [1] is less than 10%. For `O=C(c1ccc(F)cc1)N1CCc2ncc(COc3cccc(F)c3)cc2C1`, the EC50 in data set [2] (read-out: EC50) came to 1.09 µM. The %max in data set [1] turned out to be 69%. For `O=C1NCCc2nc(OCc3ccccc3F)ccc21`, in that order: 1.17 µM and 68%. For `O=C1NCCc2nc(OCc3cccc(Cl)c3)ccc21`, in that order: 0.062 µM and 43%. Consider `CCCCOc1ccc2c(n1)CCN(c1ccc(F)cc1F)C2=O`, for which the Activity in data set [1] was less than 10%. Regarding `CN1CCc2cc(COc3ccccc3)cnc2C1=O`, in data set [1], the Activity was less than 10%. Turning to `O=C1c2ccc(OCc3cccc(F)c3)nc2CCN1CC1CCC1`, the EC50 in data set [2] (read-out: EC50) was determined as 0.444 µM. Moreover, in data set [1], the %max is 36%. For `O=C1NCCc2nc(COc3cccc(F)c3)ccc21`, in that order: more than 10 µM and 34%.

`C[C@@H](N1CCc2cc(COc3ccccc3)cnc2C1=O)C(C)(C)C`: in data set [1], the Activity was less than 10%.

On to `O=C1c2ccc(OCc3cccc(F)c3)nc2CCN1c1ccc(F)cc1`, for which the EC50 in data set [2] (read-out: EC50) was 0.118 µM. Also, in data set [1], the %max came out at 38%. For `O=C1c2cnc(COc3ccccc3)cc2CCN1c1ccc(F)cc1`, in that order: 0.403 µM and 30%.

With `O=C1NCCc2nc(OCc3ccccc3Cl)ccc21`, the Activity in data set [1] was less than 10%. On the same count and under the same terms, to `O=C1NCCc2nc(OCc3ccccn3)ccc21` belongs less than 10%; to `O=C(c1ccccc1)N1CCc2ncc(OCc3ccccc3)cc2C1`, less than 10%. Regarding `O=C(c1cccc(F)c1)N1CCc2ncc(OCc3cccc(F)c3)cc2C1`, the EC50 in data set [2] (read-out: EC50) was 1.63 µM. Moreover, in data set [1], the %max was found to be 30%. For `O=C1NCCc2nc(COc3ccccc3)ccc21`, in that order: more than 10 µM and 43%. For `O=C(c1ccc(F)cc1)N1CCc2ncc(COc3ccc(F)cc3)cc2C1`, in that order: 1.77 µM and 53%. Turning to `O=C1NCCc2nc(OCc3ccc(Cl)cc3)ccc21`, the Activity in data set [1] is less than 10%.

With `O=C1c2ncc(COc3ccccc3)cc2CCN1c1ccc(F)cc1`, in data set [2] (read-out: EC50), the EC50 is 0.538 µM. Besides, the %max in data set [1] was 81%. Besides, the Fu in the data set on Plasma [3] was determined as 0.096; with Plasma [4], 0.11. The fold change (FC) in data set [6] worked out at 0.3.

Regarding `O=C(c1ccc(F)cc1)N1CCc2ncc(OCc3ccccc3)cc2C1`, it took 7.81 µM to reach half-maximal inhibition in data set [7] (IC50). The Emin in data set [8] worked out at 53%.

In the case of `O=C1c2ccc(OCc3cccc(F)c3)nc2CCN1CC1CC1`, the Activity in data set [1] is less than 10%. On to `O=C1c2ccc(OCc3ccccc3)nc2CCN1Cc1ccccc1`, for which, in data set [2] (read-out: EC50), the EC50 was found to be 2.77 µM. Also, the %max in data set [1] worked out at 23%. On to `O=C1NCCc2cc(COc3ccccc3)ncc21`, for which the Activity in data set [1] is less than 10%.

On to `O=C1c2ccc(COc3cccc(F)c3)nc2CCN1c1ccc(F)cc1`, for which, in data set [2] (read-out: EC50), the EC50 amounted to 0.097 µM. For the same compound, the %max in data set [1] is 72%. In addition, the Fu is recorded as 0.014 in the data set on Plasma [3] and 0.029 with Plasma [4]. For the same compound, the fold change (FC) in data set [6] was found to be 0.2.

For `O=C1c2ccc(COc3cccc(F)c3)nc2CCN1Cc1ccccc1`, the EC50 in data set [2] (read-out: EC50) was more than 10 µM. Moreover, the %max in data set [1] was 38%.

As to `CN1CCc2nc(OCc3cccc(F)c3)ccc2C1=O`, the Activity in data set [1] is less than 10%. As to `O=C1c2ccc(COc3cccc(F)c3)nc2CCN1c1ccc(F)cn1`, the EC50 in data set [2] (read-out: EC50) is 0.595 µM. The %max in data set [1] was found to be 59%. As to `CC(N1CCc2cc(COc3ccccc3)ncc2C1=O)C(C)(C)C` (stereo not drawn), the Activity in data set [1] was less than 10%. Take `O=C(c1ccc(F)cc1)N1CCc2ncc(COc3ccccc3)cc2C1`: the EC50 in data set [2] (read-out: EC50) amounted to 0.64 µM. For the same compound, the %max in data set [1] amounted to 69%. In the case of `O=C1c2ccc(OCc3ccccc3)nc2CCN1Cc1ccccn1`, in data set [1], the Activity is less than 10%.
